# Measured values collected from several papers.
# Lines come from different studies, so protocols differ.
# CNR1: Cannabinoid receptor 1 (CNR1, Homo sapiens, UniProt P21554)
# Oprm1: Mu-type opioid receptor (Oprm1, Mus musculus, UniProt P42866)
# HTR2A: 5-hydroxytryptamine receptor 2A (HTR2A, Homo sapiens, UniProt P28223)
Compound,target,test,setting,quantity,result
c1cncc([C@@H]2CCCN2)c1,"Neuronal acetylcholine receptor; alpha4/beta2 (Rattus norvegicus, UniProt P09483+P12390)","cell-free assay, radioligand",,Ki,334 nM
CC[C@H](C)[C@@H](C(=O)N1CCC[C@H]1c1nccs1)N(C)C(=O)[C@H](CC(C)C)N(C)C(=O)[C@H](Cc1ccc(OC)cc1)N(C)C(=O)/C=C(\C)OC,CNR1,"ligand displacement, radioligand",,IC50,16600 nM
CCCCC/C=C\[C@H](C)/C=C\C/C=C\Cc1ccccc1CCCC(=O)N[C@H](C)CO,CNR1,"β-arrestin recruitment, agonist",,EC50,1960 nM
CC(C)[C@@H](CN1CCc2ccccc2C1)NC(=O)c1cccc(-c2cccc(O)c2)c1,Oprm1,"ligand displacement, radioligand",,Ki,1210 nM
O=c1c2cc(Cl)ccc2[nH]c(=S)n1Cc1cccnc1,HTR2A,cell-free assay,,IC50,2600 nM
CC[C@H](C)[C@H](NC(=O)[C@H](CCC(=O)O)NC(=O)[C@H](C)NC(=O)[C@H](CCCCN)NC(=O)[C@H](CC(C)C)NC(=O)[C@@H](NC(=O)[C@H](CCC(=O)O)NC(=O)[C@@H](NC(=O)[C@H](CCC(=O)O)NC(=O)[C@H](CC(=O)O)NC(=O)[C@H](C)NC(=O)[C@@H](NC(=O)[C@@H](NC(=O)[C@H](C)NC(=O)[C@H](C)NC(=O)CCNC(=O)[C@@H](N)CCCCNC(=O)CCCC[C@@H]1SC[C@@H]2NC(=O)N[C@@H]21)C(C)C)[C@@H](C)O)[C@@H](C)O)C(C)C)C(=O)N[C@@H](CO)C(=O)N[C@@H](CCCCN)C(=O)N[C@@H](C)C(=O)N[C@H](C(=O)N[C@@H](CCCCN)C(=O)N[C@@H](CCC(N)=O)C(=O)N[C@H](C(=O)N[C@@H](CCC(N)=O)C(=O)N[C@@H](CCC(=O)O)C(=O)N[C@@H](CCC(=O)O)C(=O)N[C@@H](CC(=O)O)C(=O)N1CCC[C@H]1C(=O)N[C@@H](CC(N)=O)C(N)=O)C(C)C)C(C)C,"Myc proto-oncogene protein (MYC, Homo sapiens, UniProt P01106)","binding, BLI",,Kd,4600 nM
CC(C)(NC(=O)c1nn(CCCCCF)c2ccccc12)c1cccc(C(N)=O)c1,CNR1,"ligand displacement, radioligand",cell membranes,Ki,68 nM
O=C(O)C(F)(F)OC(F)(F)C(F)(F)OC(F)(F)C(F)(F)OC(F)(F)C(F)(F)C(F)(F)C(F)(F)F,"Fatty acid-binding protein, brain (Homo sapiens, UniProt O15540)","ligand displacement, fluorescence",,Kd,20 nM
CC(C)(NC(=O)c1nn(CCCCC(F)(F)F)c2ccccc12)c1cccc(C(N)=O)c1,CNR1,"ligand displacement, radioligand",cell membranes,Ki,210 nM
CCCCCc1ccccc1C/C=C\C/C=C\C/C=C\CCCC(=O)N[C@H](C)CO,CNR1,"β-arrestin recruitment, agonist",,EC50,3440 nM
CCCCC1CNC2CCc3ccc(OC)cc3C12 (racemic),"Sigma non-opioid intracellular receptor 1 (SIGMAR1, Homo sapiens, UniProt Q99720)","ligand displacement, radioligand",,Ki,0.81 nM
COc1cc2c(cc1OC)CN(CCc1ccc(NC(=O)c3cccc4c(=O)c5cccc(OC)c5[nH]c34)cc1)CC2,"Kappa-type opioid receptor (OPRK1, Homo sapiens, UniProt P41145)",cell-free assay,,Ki,> 10000 nM
CCCCC/C=C\C/C=C\C/C=C\Cc1ccccc1CCCC(=O)N[C@H](C)CO,CNR1,"cAMP, agonist",,EC50,315 nM
CC(C)[C@@H](CN1CCc2ccccc2C1)NC(=O)Cc1c[nH]c2ccccc12,Oprm1,"ligand displacement, radioligand",,Ki,1240 nM
C[C@@H](O)[C@@H]1NC(=O)CNC(=O)[C@H](Cc2c[nH]cn2)NC(=O)[C@H](Cc2c[nH]c3ccccc23)NC(=O)[C@H](CC(N)=O)NC(=O)CNC(=O)C[C@@H](C(=O)N[C@@H](Cc2c[nH]c3ccccc23)C(=O)N[C@@H](Cc2ccccc2)C(=O)N[C@@H](Cc2ccccc2)C(=O)N[C@@H](CC(N)=O)C(=O)N[C@@H](Cc2ccc(O)cc2)C(=O)N[C@@H](Cc2ccc(O)cc2)C(=O)N[C@@H](Cc2c[nH]c3ccccc23)C(=O)O)NC(=O)[C@@H]2CCCN2C(=O)[C@H](CO)NC1=O,"Endothelin-1 receptor (EDNRA, Homo sapiens, UniProt P25101)","ligand displacement, radioligand",cell membranes,IC50,> 10000 nM
CCCCCn1nc(C(=O)NC(C)(C)c2cccc(C(N)=O)c2)c2ccccc21,CNR1,"ligand displacement, radioligand",cell membranes,Ki,250 nM
COc1cc2c3c(c1OC)-c1c(OC)ccc(Cl)c1CC3N(C)CC2 (racemic),HTR2A,"cell-free assay, radioligand",,Ki,893 nM
